# Source: ChEMBL document CHEMBL3425447, “Discovery of Orally Available Runt-Related Transcription Factor 3 (RUNX3) Modulators for Anticancer Chemotherapy by Epigenetic Activation and Protein Stabilization” (J Med Chem, 2015)
# How the values were obtained:
# [1] = Metabolic stability in mouse liver microsomes assessed as compound remaining at 1 uM after 30 mins byLC-ESI/MS/MS analysis in presence of NADPH; type: ADME; details: read-out: Stability
# Method in brief: (§1)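 Compound at 1 µM incubated in triplicate with pooled mouse liver microsomes (0.5 mg/ml final) in 0.1 M potassium phosphate, pH 7.4, at 37°C, with or without 1 mM NADPH. Reactions stopped at 0 and 30 min with ice-cold acetonitrile containing internal standard. After centrifugation, supernatant analyzed by LC-ESI/MS/MS; percent remaining from analyte/IS peak-area ratios. Buspirone served as positive control.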
# NCI-H460 [2] = assay: Induction of RUNX3 mRNA expression in human NCI-H460 cells after 24 hrs by RT-PCR analysis; type: functional, cell-based
# Method in brief: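 NCI-H460 cells in RPMI1640 with 10% FBS were plated and treated the following day. After 24 h, total RNA extracted and 1 µg reverse-transcribed. RUNX3 cDNA amplified with specific primers, run on a 1.5% agarose gel and stained with ethidium bromide. GAPDH served as internal control; SNU16 gastric cells served as positive-control line.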
# [3] = Metabolic stability in mouse liver microsomes assessed as compound remaining at 1 uM after 30 mins by LC-ESI/MS/MS analysis in absence of NADPH; type: ADME; details: read-out: Stability; method in brief: as §1
# NCI-H460 [4] = assay: Antitumor activity against human NCI-H460 cells xenografted in BALB/c nude mouse assessed as reduction in tumor weight at 20 mg/kg, po administered daily for 2 weeks measured every 2 or 3 days for 14 days; type: functional
# Method in brief: (§2)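 Female SPF BALB/c nude mice, 6 weeks old, injected subcutaneously in the flank with NCI-H460 cells (3 × 10^7/animal). At tumor volume 50–80 mm3, randomized four per group. Dosed orally at 20 mg/kg in 10% DMAC/10% Tween 80 in saline, daily for two weeks, versus vehicle control. Tumor length and width measured by caliper three times weekly; body weight monitored.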
# [5] = Metabolic stability in human liver microsomes assessed as compound remaining at 1 uM after 60 mins byLC-ESI/MS/MS analysis in presence of UDPGA; type: ADME; details: read-out: Stability
# Method in brief: (§3)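 Rat or human liver microsomes (0.5 mg/ml) incubated with test compound (1 µM) at 37°C for 60 min, with or without NADPH or UDPGA cofactor, n = 2–3. Percent parent remaining quantified by LC-ESI/MS/MS.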
# [6] = Clearance in Sprague-Dawley rat at 2 mg/kg, iv by LC-MS/MS analysis; type: ADME, organism-based; set-up: dose 2 mg/kg, route intravenous; details: in vivo
# Method in brief: (§4)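 Specific pathogen-free male SD rats (10 weeks, 298–315 g), n = 3 per route, single dose 2 mg/kg i.v. or 10 mg/kg p.o. Oral vehicle DMAC/Vitamin E TPGS 80/25% solutol HS 15 (10/10/80); dosing volumes 5 (i.v.) and 10 ml/kg (p.o.). Plasma precipitated with acetonitrile containing carbamazepine internal standard, LC-MS/MS. Noncompartmental analysis of mean profiles; linear-trapezoidal AUC (oral 0–5 h, i.v. to infinity).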
# [7] = AUC(0 to infinity) in Sprague-Dawley rat at 2 mg/kg, iv by LC-MS/MS analysis; type: ADME, organism-based; set-up: time infinity, dose 2 mg/kg, route intravenous; details: plasma
# C2C12 = assay: Induction of RUNX transcriptional activation in mouse C2C12-6xOSE2 cells at 1 uM after 24 hrs by luciferase reporter assay relative to FGF-2; type: functional
# Method in brief: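 C2C12-6xOSE stable cells grown in DMEM with 10% FBS at 37°C, 5% CO2. Seeded at 1 × 10^4 cells/well; next day treated with compound or FGF-2 (1 µM each). After 24 h, luciferase measured with Bright-Glo. Activity expressed as percent of the FGF-2 positive-control response.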
# [8] = Growth inhibition of human NUGC3 cells after 5 days by sulforhodamine B assay; type: functional; details: NUGC-3, 120 h
# [9] = Metabolic stability in human liver microsomes assessed as compound remaining at 1 uM after 60 mins byLC-ESI/MS/MS analysis in presence of NADPH; type: ADME; details: read-out: Stability; method in brief: as §3
# ACHN = assay: Growth inhibition of human ACHN cells after 5 days by sulforhodamine B assay; type: functional; details: 120 h
# HEK293 [10] = assay: Induction of myc-tagged RUNX3 acetylation in human HEK293 cells assessed as RUNX3 level at 1 uM after 24 hrs by immunoprecipitation analysis relative to TSA; type: functional
# Method in brief: (§5)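 HEK293 cells (DMEM, 10% FBS) transfected with myc-RUNX3 vector using Lipofectamine 2000. Next day treated at 1 µM for 24 h. Lysates (HEPES pH 7.5, NP-40 buffer) immunoprecipitated with anti-myc antibody and protein G beads at 4°C. Immunoprecipitates western-blotted with anti-acetylated lysine antibody; relative acetylated RUNX3 quantified.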
# [11] = Retention time of the compound by HPLC analysis; type: physicochemical
# Histone deacetylase = assay: Inhibition of HDAC in human HeLa cell nuclear extract using Fluor de Lys as substrate incubated with compound for 30 mins by microtiter-plate reading flourimeter analysis; type: protein assay
# [12] = Metabolic stability in human liver microsomes assessed as compound remaining at 1 uM after 60 mins by LC-ESI/MS/MS analysis in absence of UDPGA; type: ADME; details: read-out: Stability; method in brief: as §3
# HEK293 [13] = assay: Induction of myc-tagged RUNX3 acetylation in human HEK293 cells assessed as acetylated RUNX3 level at 1 uM after 24 hrs by immunoprecipitation analysis relative to TSA; type: functional; method in brief: as §5
# [14] = Growth inhibition of human HCT15 cells after 5 days by sulforhodamine B assay; type: functional; details: HCT-15, 120 h
# [15] = Growth inhibition of human PC3 cells after 5 days by sulforhodamine B assay; type: functional; details: PC-3, 120 h
# [16] = Oral bioavailability in Sprague-Dawley rat at 10 mg/kg by LC-MS/MS analysis; type: ADME, organism-based; details: in vivo; method in brief: as §4
# [17] = Metabolic stability in rat liver microsomes assessed as compound remaining at 1 uM after 60 mins by LC-ESI/MS/MS analysis in absence of UDPGA; type: ADME; details: read-out: Stability; method in brief: as §3
# [18] = Metabolic stability in rat liver microsomes assessed as compound remaining at 1 uM after 60 mins byLC-ESI/MS/MS analysis in presence of NADPH; type: ADME; details: read-out: Stability; method in brief: as §3
# NCI-H23 = assay: Growth inhibition of human NCI-H23 cells after 5 days by sulforhodamine B assay; type: functional; details: NCI-H23, 120 h
# [19] = Tmax in Sprague-Dawley rat at 10 mg/kg, po by LC-MS/MS analysis; type: ADME, organism-based; set-up: dose 10 mg/kg, route oral; details: in vivo; method in brief: as §4
# [20] = Terminal half life in Sprague-Dawley rat at 2 mg/kg, iv by LC-MS/MS analysis; type: ADME, organism-based; set-up: dose 2 mg/kg, route intravenous; details: in vivo, read-out: beta t1/2 (converted); method in brief: as §4
# [21] = Metabolic stability in human liver microsomes assessed as compound remaining at 1 uM after 60 mins by LC-ESI/MS/MS analysis in absence of NADPH; type: ADME; details: read-out: Stability; method in brief: as §3
# Mus musculus = assay: Toxicity against BALB/c nude mouse xenografted with human NCI-H460 cells assessed as body weight loss at 20 mg/kg, po administered daily for 2 weeks; type: organism-based; set-up: dose 20 mg/kg, route oral; details: in vivo, 336 h; method in brief: as §2
# [22] = Metabolic stability in rat liver microsomes assessed as compound remaining at 1 uM after 60 mins by LC-ESI/MS/MS analysis in absence of NADPH; type: ADME; details: read-out: Stability; method in brief: as §3
# [23] = Terminal half life in Sprague-Dawley rat at 10 mg/kg, po by LC-MS/MS analysis; type: ADME, organism-based; set-up: dose 10 mg/kg, route oral; details: in vivo, read-out: beta t1/2 (converted); method in brief: as §4
# MDA-MB-231 = assay: Growth inhibition of human MDA-MB-231 cells after 5 days by sulforhodamine B assay; type: functional; details: MDA-MB-231, 120 h
# [24] = AUC (0 to 5 hrs) in Sprague-Dawley rat at 10 mg/kg, po by LC-MS/MS analysis; type: ADME, organism-based; set-up: dose 10 mg/kg, route oral; details: plasma; method in brief: as §4
# [25] = Metabolic stability in rat liver microsomes assessed as compound remaining at 1 uM after 60 mins by LC-ESI/MS/MS analysis in presence of UDPGA; type: ADME; details: read-out: Stability; method in brief: as §3
# [26] = Cmax in Sprague-Dawley rat at 10 mg/kg, po by LC-MS/MS analysis; type: ADME, organism-based; set-up: dose 10 mg/kg, route oral; details: in vivo; method in brief: as §4
# [27] = Volume of distribution at steady state in Sprague-Dawley rat at 2 mg/kg, iv by LC-MS/MS analysis; type: ADME, organism-based; set-up: dose 2 mg/kg, route intravenous; details: in vivo, read-out: Vdss; method in brief: as §4
structure (smiles),measurement,setting,value
O=C(/C=C/c1cccn(Cc2ccc3ccccc3n2)c1=O)NO,"remaining at 0.5 h, 1 µM",[1],90.3%
same,Activity,NCI-H460 [2],Dose-dependent effect
same,"remaining at 0.5 h, 1 µM",[3],100%
same,inhibition in vivo at 20 mg/kg,NCI-H460 [4],45.7%
same,"remaining at 1 h, 1 µM",[5],99.7%
same,clearance,[6],93.3 mL/min/kg
same,AUC(0-inf),[7],354 ng·h/mL
same,Activity,C2C12,687.5%
same,GI50,[8],710 nM
same,"remaining at 1 h, 1 µM",[9],75.5%
same,GI50,ACHN,250 nM
same,fold change (FC),HEK293 [10],29.3
same,Retention_time,[11],9.606 min
same,IC50,Histone deacetylase,30 nM
same,"remaining at 1 h, 1 µM",[12],95.2%
same,fold change (FC),HEK293 [13],77.5
same,GI50,[14],380 nM
same,GI50,[15],490 nM
same,bioavailability,[16],48.7%
same,"remaining at 1 h, 1 µM",[17],88.9%
same,"remaining at 1 h, 1 µM",[18],83.5%
same,GI50,NCI-H23,130 nM
same,Tmax,[19],0.67 h
same,half-life,[20],4.4 h
same,"remaining at 1 h, 1 µM",[21],74.7%
same,Activity,Mus musculus,Non-toxic
same,"remaining at 1 h, 1 µM",[22],92%
same,half-life,[23],10.3 h
same,GI50,MDA-MB-231,100 nM
same,AUC(0-t) at 4 h,[24],863 ng·h/mL
same,"remaining at 1 h, 1 µM",[25],72.4%
same,Cmax,[26],142 ng/mL
same,Vd,[27],14 L/kg
